Read-outs that look alike come from different tables or passages of the source.
Key:
U118MG cells [1] = assay: MTT growth inhibition assay, U118MG; conditions: Homo sapiens, U-118-MG, 72 h, read-out: IC50, cytotoxicity U118MG
NU04 cells [2] = assay: MTT growth inhibition assay, NU04; conditions: Homo sapiens, 72 h, read-out: IC50, cytotoxicity NU04
U87MG cells [3] = assay: MTT growth inhibition assay, U87MG; conditions: for IC50: read-out: IC50, cytotoxicity U87MG; for Effect on cell growth: in words
PDI [4] = biological target: T1, PDI (Homo sapiens, UniProt P07237); assay: PDI-catalyzed insulin reduction; format: biochemical
T1 sequence (P07237 18-508): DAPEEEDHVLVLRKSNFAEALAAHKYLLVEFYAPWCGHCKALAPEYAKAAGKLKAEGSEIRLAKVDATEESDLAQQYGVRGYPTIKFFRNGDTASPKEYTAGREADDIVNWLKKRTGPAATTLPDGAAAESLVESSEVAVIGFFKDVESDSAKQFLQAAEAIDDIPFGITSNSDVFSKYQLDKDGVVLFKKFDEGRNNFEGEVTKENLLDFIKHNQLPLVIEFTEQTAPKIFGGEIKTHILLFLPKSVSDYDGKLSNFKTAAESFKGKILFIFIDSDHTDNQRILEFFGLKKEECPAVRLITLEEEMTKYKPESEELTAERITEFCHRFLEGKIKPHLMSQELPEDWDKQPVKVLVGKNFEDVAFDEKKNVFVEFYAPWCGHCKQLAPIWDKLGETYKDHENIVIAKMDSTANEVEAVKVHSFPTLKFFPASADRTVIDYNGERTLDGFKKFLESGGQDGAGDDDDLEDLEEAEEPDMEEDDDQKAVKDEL

A172 cells [5] = assay: MTT growth inhibition assay, A172; conditions: Homo sapiens, A 172, 72 h, read-out: IC50, cytotoxicity A172
U87MG cells [6] = assay: Western blot of protein expression; format: cell-based, human; conditions: 24-hour treatment
Summary of the method: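 U87MG cells were treated with test compound (1 or 2 μM) or vehicle for 24 h. 50 μg protein on 10% gels (12% for LC3B, DDIT3), transferred to PVDF. GAPDH loading control; triplicate experiments.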

U87MG cells [7] = assay: ROS detection assay; format: cell-based, human; conditions: 5 μM, 24 hours; comparable to 100 μM hydrogen peroxide
Summary of the method: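 Trypsinized U87MG cells were loaded in suspension with 20 μM H2DCFDA for 30 min at 37 °C, washed, plated at 20,000 cells/well, rested 30 min, then treated. Fluorescence (493/523 nm) was read at 4, 6 and 24 h. Hydrogen peroxide (500, 100, 20 μM) served as reference. Means ± standard deviation of three independent experiments.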

GSTO1 = biological target: T2, GSTO1 (Homo sapiens, UniProt P78417); assay: DARTS assay in U87MG cell lysates, GSTO1; format: binding; conditions: 100 μM compound, U87MG lysate
T2 sequence (P78417 1-241): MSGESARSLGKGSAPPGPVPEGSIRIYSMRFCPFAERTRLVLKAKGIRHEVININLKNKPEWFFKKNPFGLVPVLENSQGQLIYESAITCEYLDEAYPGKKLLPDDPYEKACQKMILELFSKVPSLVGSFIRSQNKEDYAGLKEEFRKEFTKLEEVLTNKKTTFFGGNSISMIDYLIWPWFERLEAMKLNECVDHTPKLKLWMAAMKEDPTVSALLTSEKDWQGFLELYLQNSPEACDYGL
Summary of the method: (§1)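 U87MG cells at 80–85% confluence were lysed on ice for 10 min (150 mM NaCl, 1% NP-40, 0.5% deoxycholate, 50 mM Tris pH 8.0) and cleared at 18,000 × g. Lysate (5 mg/ml) was incubated with 100 μM test compound or DMSO for 30 min at RT. Pronase (0, 0.005, 0.01, 0.02 μg/μL) was added for 30 min at RT and stopped with protease inhibitors on ice. 20 μg protein was Western blotted; three independent experiments.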

GRP78 [8] = biological target: T3, GRP78 (Homo sapiens, UniProt P11021); assay: DARTS assay in U87MG cell lysates, GRP78; format: binding; conditions: 100 μM compound, U87MG lysate
T3 sequence (P11021 19-654): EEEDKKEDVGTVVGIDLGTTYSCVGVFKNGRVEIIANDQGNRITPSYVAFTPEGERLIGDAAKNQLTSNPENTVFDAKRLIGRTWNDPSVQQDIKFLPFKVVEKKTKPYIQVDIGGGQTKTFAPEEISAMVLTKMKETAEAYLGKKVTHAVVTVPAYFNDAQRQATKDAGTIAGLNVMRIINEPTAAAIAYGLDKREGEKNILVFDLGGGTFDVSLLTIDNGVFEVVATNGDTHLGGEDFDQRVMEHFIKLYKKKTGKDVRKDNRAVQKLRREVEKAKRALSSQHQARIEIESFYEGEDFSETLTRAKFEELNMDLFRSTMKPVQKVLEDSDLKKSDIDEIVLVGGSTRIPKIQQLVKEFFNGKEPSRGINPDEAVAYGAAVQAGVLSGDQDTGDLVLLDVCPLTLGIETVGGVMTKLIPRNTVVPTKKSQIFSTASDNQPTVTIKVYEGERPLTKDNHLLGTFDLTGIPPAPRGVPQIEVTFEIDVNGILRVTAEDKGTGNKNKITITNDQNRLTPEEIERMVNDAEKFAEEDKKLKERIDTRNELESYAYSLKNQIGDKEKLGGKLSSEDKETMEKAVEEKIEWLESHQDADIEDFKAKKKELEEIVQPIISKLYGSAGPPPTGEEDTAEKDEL
Summary of the method: as §1

GRP78 [9] = biological target: T3, GRP78; assay: Cellular thermal shift assay; format: cell-based; conditions: U87MG cells, 2 hours
Summary of the method: (§2)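 U87MG cells (2 × 10^6 per 100 mm dish) were attached overnight, then treated with test compound (0.5, 1.0 or 2.0 μM) or DMSO for 2 h at 37 °C, 5% CO2. Cells were trypsinized, washed in DPBS and aliquoted. Aliquots were heated at set temperatures for 3 min, held 3 min at room temperature and freeze-thawed twice. Cleared supernatants were run on 10% SDS-PAGE and Western blotted.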

U87MG cells [10] = assay: MTT cell viability with or without deferoxamine; format: cell-based; conditions: Homo sapiens, U-87 MG, 12 h, read-out: IC50, cell viability, used alone
PDI [11] = biological target: T1, PDI; assay: DARTS assay in U87MG cell lysates, PDI; format: binding; conditions: 100 μM compound, U87MG lysate
Summary of the method: as §1

PDI [12] = biological target: T1, PDI; assay: Cellular thermal shift assay; format: cell-based; conditions: U87MG cells, 2 hours
Summary of the method: as §2

[13] = biological target: T4, glutathione-transferase Omega 1 (GSTO1) (Homo sapiens, UniProt P78417); assay: Cellular thermal shift assay; format: cell-based; conditions: U87MG cells, 2 hours
T4 sequence (P78417 1-241): T2 sequence (P78417 1-241)
Summary of the method: as §2

glioblastoma cells = assay: MTT growth inhibition of 35G8 combined with Z-VAD-FMK, necrostatin-1 or NAC; format: cell-based, human
U87MG cells [14] = assay: Bru-seq nascent RNA sequencing; format: cell-based, human; conditions: 1 μM, 4 hours
Summary of the method: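 U87MG cells plated on day 1, given fresh medium on day 5, then exposed to test compound (1 μM) or DMSO for 4 h. Bromouridine (2 mM final) labelled nascent RNA during the last 30 min. Total RNA was isolated in TRIzol, and BrU-RNA was isolated, sequenced and mapped. Genes >300 bp with mean RPKM >0.5 (7,770 genes) were ranked by fold change vs DMSO.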

PDI [15] = conditions: reversible PDI modulator; cited from earlier work
U87MG cells [16] = system: U87MG cells
NU04 cells [17] = system: NU04 cells
U118MG cells [18] = system: U118MG cells
A172 cells [19] = system: A172 cells

Cn1nc(-c2ccccc2)nc2c(=O)n(C)c(=O)nc1-2 [Compound 4b, 1,6-Dimethyl-3-phenylpyrimido[5,4-e][1,2,4]triazine-5,7(1H,6H)-dione]
IC50 (U118MG cells [1]): 4.6 ± 0.5 µM | IC50 (NU04 cells [2]): 3.7 ± 1.2 µM | IC50 (U87MG cells [3]; Homo sapiens, U-87 MG, 72 h): 3 ± 0.3 µM | IC50 (PDI [4]): 0.39 ± 0.03 µM | IC50 (A172 cells [5]): 1.8 ± 0.4 µM

Cn1nc(Cc2ccccc2)nc2c(=O)n(C)c(=O)nc1-2 [Compound 4c, 3-Benzyl-1,6-dimethylpyrimido[5,4-e][1,2,4]triazine-5,7(1H,6H)-dione]
IC50 (U118MG cells [1]): 24 ± 7.4 µM | IC50 (NU04 cells [2]): > 30 µM | IC50 (U87MG cells [3]; Homo sapiens, U-87 MG, 72 h): 12.7 ± 3.7 µM | IC50 (PDI [4]): 0.33 ± 0.04 µM | IC50 (A172 cells [5]): 8.2 ± 2.5 µM

COc1ccc(-c2nc3c(=O)n(C)c(=O)nc-3n(C)n2)cc1 [Compound 4d, 3-(4-Methoxyphenyl)-1,6-dimethylpyrimido[5,4-e][1,2,4]triazine-5,7(1H,6H)-dione]
IC50 (U118MG cells [1]): 3.9 ± 0.6 µM | IC50 (NU04 cells [2]): 0.86 ± 0.04 µM | IC50 (U87MG cells [3]; Homo sapiens, U-87 MG, 72 h): 1.2 ± 0.2 µM | IC50 (PDI [4]): 0.36 ± 0.05 µM | IC50 (A172 cells [5]): 1.5 ± 0.4 µM

COc1cccc(-c2nc3c(=O)n(C)c(=O)nc-3n(C)n2)c1 [Compound 4e, 3-(3-Methoxyphenyl)-1,6-dimethylpyrimido[5,4-e][1,2,4]triazine-5,7(1H,6H)-dione]
IC50 (U118MG cells [1]): 2.4 ± 0.6 µM | IC50 (NU04 cells [2]): 0.76 ± 0.22 µM | IC50 (U87MG cells [3]; Homo sapiens, U-87 MG, 72 h): 1.1 ± 0.2 µM | IC50 (PDI [4]): 0.32 ± 0.01 µM | IC50 (A172 cells [5]): 1.5 ± 0.1 µM

Cn1nc(-c2ccc([N+](=O)[O-])cc2)nc2c(=O)n(C)c(=O)nc1-2 [Compound 4f, 1,6-Dimethyl-3-(4-nitrophenyl)pyrimido[5,4-e][1,2,4]triazine-5,7(1H,6H)-dione]
IC50 (U118MG cells [1]): 6.2 ± 1.6 µM | IC50 (NU04 cells [2]): 4.9 ± 1.2 µM | IC50 (U87MG cells [3]; Homo sapiens, U-87 MG, 72 h): 1.8 ± 0.7 µM | IC50 (PDI [4]): 0.24 ± 0.04 µM | IC50 (A172 cells [5]): 1.1 ± 0.2 µM

COc1ccc(-c2nn(C)c3nc(=O)n(C)c(=O)c-3[n+]2[O-])cc1 [Compound 5d, 3-(4-Methoxyphenyl)-1,6-dimethyl-5,7-dioxo-1,5,6,7-tetrahydropyrimido[5,4-e][1,2,4]triazine 4-oxide]
IC50 (U118MG cells [1]): 4.3 ± 0.1 µM | IC50 (NU04 cells [2]): 1.5 ± 0.7 µM | IC50 (U87MG cells [3]; Homo sapiens, U-87 MG, 72 h): 1.9 ± 0.7 µM | IC50 (PDI [4]): 0.42 ± 0.07 µM | IC50 (A172 cells [5]): 1.7 ± 0.1 µM

Cc1nc2c(=O)n(C)c(=O)nc-2n(C)n1 [Compound 35G8, 1,3,6-Trimethylpyrimido[5,4-e][1,2,4]triazine-5,7(1H,6H)-dione]
Cleaved LC3B expression (U87MG cells [6]; 2 μM): increased significantly | DDIT3 protein expression (U87MG cells [6]; 2 μM): increased | Expression of ATG3, ATG5, ATG7 and beclin 1 (U87MG cells [6]; 2 μM): did not change | GRP78 (HSPA5) protein expression (U87MG cells [6]; 2 μM): increased | HMOX1 protein expression (U87MG cells [6]; 1 or 2 μM): parallel increases | SLC7A11 protein expression (U87MG cells [6]; 1 or 2 μM): parallel increases | ROS induction (U87MG cells [7]): maximal ROS induction | Effect on degradation of GSTO1 (DARTS) (GSTO1): no effect | Effect on degradation of GRP78 (DARTS) (GRP78 [8]): no effect | IC50 (U118MG cells [1]): 3.9 ± 0.1 µM | Effect on thermal stability of GRP78 (CETSA) (GRP78 [9]): little effect | IC50 (U87MG cells [10]): 2.2 ± 0.7 µM | Protection of PDI from pronase proteolysis (DARTS) (PDI [11]): protected | Effect on thermal stability of PDI (CETSA) (PDI [12]): destabilized | Effect on thermal stability of GSTO1 (CETSA) [13]: stabilize | IC50 (NU04 cells [2]): 0.8 ± 0.2 µM | IC50 (U87MG cells [3]; Homo sapiens, U-87 MG, 72 h): 1.1 ± 0.2 µM | IC50 (PDI [4]): 0.17 ± 0.01 µM | Effect of N-acetyl-cysteine (NAC) on cytotoxicity of 35G8 (glioblastoma cells; NAC added at the same time as 35G8): did not affect | Protection from 35G8-induced cell death by necrostatin-1 pretreatment (glioblastoma cells; Necrostatin-1 added 1 hour prior to 35G8): did not protect | Protection from 35G8-induced cell death by Z-VAD-FMK pretreatment (glioblastoma cells; Z-VAD-FMK added 1 hour prior to 35G8): did not protect | IC50 (A172 cells [5]): 2 ± 0.6 µM | CHAC1 transcription (U87MG cells [14]): 46 fold increase | DDIT3 transcription (U87MG cells [14]): 4 fold increase | EGR1 transcription (U87MG cells [14]): −5.65 fold change | HSPA5 transcription (U87MG cells [14]): 8 fold increase | IRS2 transcription (U87MG cells [14]): 12 fold increase | ITGA3 transcription (U87MG cells [14]): −3.89 fold change | TMEM74 transcription (U87MG cells [14]): 28 fold increase | TRIB3 transcription (U87MG cells [14]): 23 fold increase | TXN expression (U87MG cells [14]): 2 fold increase | TXNIP expression (U87MG cells [14]): 7.4 fold decrease | TXNIP transcription (U87MG cells [14]): −7.40 fold change | TXNRD1 expression (U87MG cells [14]): 9 fold increase

O=C(C1CC1)N1CCN(Cn2sc3ccccc3c2=O)CC1 [LOC14]
EC50 (PDI [15]): 0.5 µM

Cn1ncnc2c(=O)n(C)c(=O)nc1-2 [NC72]
IC50 (U87MG cells [3]; MTT, 72 hours): 0.5 ± 0.1 µM

Cn1c(=O)[nH]c2nncnc2c1=O [NC75]
Effect on cell growth (U87MG cells [3]; MTT): little effect on cell growth | IC50 (U87MG cells [3]; MTT, 72 hours): > 100 µM

Cc1nn(C)c2nc(=O)n(C)c(=O)c-2[n+]1[O-] [NC79]
Effect on cell growth (U87MG cells [3]; MTT): little effect on cell growth | IC50 (U87MG cells [3]; MTT, 72 hours): > 100 µM

PACMA31
Effect on degradation of GSTO1 (DARTS) (GSTO1): no effect | IC50 (U87MG cells [16]): 0.13 ± 0.07 µM | IC50 (NU04 cells [17]): 0.4 ± 0.1 µM | Effect on degradation of GRP78 (DARTS) (GRP78 [8]): no effect | Protection of PDI from pronase proteolysis (DARTS) (PDI [11]): protected | IC50 (U118MG cells [18]): 0.28 ± 0.04 µM | IC50 (A172 cells [19]): 0.12 ± 0.1 µM

From PMC6242712 (ChemMedChem, 2018)
